M1 ag = agonists of M1 muscarinic receptor; CHO-M1 cells, Fluo-4 calcium fluorescence, agonist mode; hits give high values; B-score at 10 µM; 64,000 compounds, 3% hits;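 active = fluorescence rise, raw or as B-score row- and column-corrected plate score, outside the 99.7% band of its plate's samples, either direction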
D1 mod = allosteric modulators of human D1 dopamine receptor; B-score at 10 µM; HEK293 D1, CRE-luciferase, dopamine EC30 potentiation; actives deviate in either direction; 58,000 compounds, 5.9% hits;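 active = luminescence count or its row- and column-corrected plate score outside the 99.7% band of the plate's sample wells, on either side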
SF1 activator = activates the human nuclear receptor SF-1; CHO-K1 Gal4-SF-1 LBD luciferase reporter; % increase over DMSO SF-1-specific signal; activation, % at 10 µM; 65,000 compounds, 1.9% hits; Q13285;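 active = activation above the mean activation of all tested compounds plus 3 SD, cut at about 50% in these data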
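Material: Gal4–SF-1 LBD one-hybrid luciferase reporter in CHO-K1 cells | Amount: 4,000 cells per well | Compound dosing: 10 µM single point, 1% DMSO | Schedule: 20 h compound treatment, 37 °C | Measured by: SteadyLite luciferase luminescence | Evaluation: Percent activation versus DMSO | Control set: DMSO-treated SF-1-transfected cells as negative, DMSO-treated mock-transfected cells lacking SF-1 as background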
RORa activator = activates the human nuclear receptor RORA; P35398; CHO-K1 Gal4-RORA LBD luciferase reporter, luminescence; percent increase over mock-subtracted basal signal; activation, % at 10 µM; 65,000 compounds, 1.5% hits; AID 560;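 active = activation above the mean of all tested compounds plus 3 SD, cut at about 49% in these data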
Target sequence (P35398 whole entry, looked up, the tested form may be a part): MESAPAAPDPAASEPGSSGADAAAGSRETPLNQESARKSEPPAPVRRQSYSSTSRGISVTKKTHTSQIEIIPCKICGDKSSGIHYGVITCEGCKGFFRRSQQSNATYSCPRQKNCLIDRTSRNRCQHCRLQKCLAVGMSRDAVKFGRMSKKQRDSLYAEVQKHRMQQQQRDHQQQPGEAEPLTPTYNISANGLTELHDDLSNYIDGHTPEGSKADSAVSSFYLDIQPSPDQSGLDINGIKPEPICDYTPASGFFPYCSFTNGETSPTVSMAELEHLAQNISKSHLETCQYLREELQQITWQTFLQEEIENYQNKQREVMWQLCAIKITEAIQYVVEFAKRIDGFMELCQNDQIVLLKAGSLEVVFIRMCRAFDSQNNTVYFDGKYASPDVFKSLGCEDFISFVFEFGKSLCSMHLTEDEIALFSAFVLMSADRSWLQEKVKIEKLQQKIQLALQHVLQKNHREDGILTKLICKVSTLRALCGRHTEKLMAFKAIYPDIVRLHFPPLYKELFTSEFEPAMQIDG
M1 antag = antagonists of rat M1 muscarinic receptor; AID 628; CHO-M1 cells, Fluo-4 calcium, ACh EC80 antagonist mode; hits give low values; 64,000 compounds, 3.4% hits; P08482; B-score at 10 µM;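 active = calcium fluorescence response, raw or row-and-column corrected B-score, differing from the plate sample mean either way at a set confidence level, mostly lower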
mHtt clearance = compounds clearing mutant huntingtin protein; 47,000 compounds, 0.42% hits; inhibition, % at 1.5 µM; HeLa Exon1htt(103Q)mCFP, aggregate imaging; zero = plate's median compound well;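 active = inhibition of aggregate fluorescence above about 70%, also judged a hit by eye on the cell image, limit read from the data, passing the limit was not always enough; inconclusive = no rule stated for this call; inactive = not judged a hit on image review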;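 note: cells exposed to compound for three days before fixation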
Numbers stand for hits; i = inactive; ? = inconclusive; nt = no result shown. Rows were chosen to be rich in hits. Some 11% of all compounds tested hit in one or more screens of this group.

SMILES | M1 ag | D1 mod | SF1 activator | RORa activator | M1 antag | mHtt clearance
Cc1cc(C)cc(C(=O)/C=C2\NC(=O)CS2)c1 | i | -1.8 | i | i | i | nt
CCCCNC(=O)c1cc2c(-c3ccc(Cl)cc3)nn(C)c2s1 | i | i | i | i | i | i
COC(=O)Nc1ccc(C)c2nsnc12 | i | i | i | i | i | nt
Cc1ccc(-n2c(SCC(=O)NCC3CCCO3)nc3n[nH]c(C)c3c2=N)cc1Cl (centres undefined) | i | i | i | i | i | nt
COCCN(Cc1cc2cccc(C)c2n2nnnc12)C(=O)C(F)(F)F | i | i | i | i | i | i
CCCCCCn1c(SCC(C)C)nc2c1c(=O)[nH]c(=O)n2C | i | 27.2 | i | i | i | i
Nc1nc(SCC(=O)N2CCCc3ccccc32)[nH]c(=O)c1-c1ccccc1 | i | i | i | i | i | 70
C=CCn1cc(C(=O)NCCCOC)c(=O)c2cc(S(=O)(=O)N(CC)CC)ccc21 | i | i | i | i | i | nt
CCC1Cc2c(nc3c4c(nc(N5CCOCC5)c(C#N)c24)NC(C)=N3)O1 (centres undefined) | i | 4.2 | i | i | i | i
CCN(CC)S(=O)(=O)c1ccc(Cc2ncc(C(F)(F)F)cc2Cl)s1 | nt | nt | nt | nt | nt | i
COC(=O)c1ccccc1NC(=O)CC(NCc1ccccc1)C(=O)O (centres undefined) | i | 2.4 | i | i | i | i
Cc1cccc(NC(=O)C2CC(O)CN2C(=O)OCc2ccccc2)c1 (centres undefined) | i | -3.93 | i | i | i | i
COc1cc2c(cc1O)CCN(C(=O)c1ccco1)C2C (centres undefined) | nt | nt | nt | nt | nt | i
O=C(Nc1ccc2oc(-c3ccccc3Cl)nc2c1)c1ncn[nH]1 | i | i | 75.6 | 62.4 | i | nt
COc1ccc(-c2noc(-c3ccccc3Cl)n2)cc1OC | i | i | i | 81.9 | i | nt
COc1ccc(/C(O)=C2/C(=O)C(=O)N(CCCN(C)C)C2c2ccco2)cc1Cl (centres undefined) | 35 | i | i | i | i | nt
COC(=O)c1ccc(OCC(O)CN(CC(C)C)CC(C)C)cc1 (centres undefined) | i | i | i | i | i | nt
COc1ccc(C)cc1NC(=O)C1CC(=O)OC12CCCCC2 (centres undefined) | i | i | i | i | i | nt
O=C(NC1CCCCC1)NC1CC2CCC(C1)N2Cc1nnnn1Cc1ccc2c(c1)OCO2 (centres undefined) | nt | nt | nt | nt | nt | i
CC1(C)CC(=O)C2=C(C1)OC(N)=C(C#N)C2Cc1ccccc1 (centres undefined) | i | i | i | i | i | i
CC(C)Oc1ccc(CNC2CCOC(C)(C)C2)cc1 (centres undefined) | i | i | i | i | i | nt
Cc1ccc(C(=O)Nc2ncc(Cc3ccccc3)s2)o1 | i | -2.8 | 61 | i | i | nt
CC(=O)Nc1ccccc1N(C)S(=O)(=O)c1ccc(C)cc1 | i | i | i | i | i | nt
CCOc1cc(N2CCOCC2)c(OCC)cc1NC(=O)c1nc2nccc(C)n2n1 | 4.86 | i | i | i | i | nt
CNc1c([N+](=O)[O-])cnn1-c1ccc(C)cc1 | nt | nt | nt | nt | nt | i
SMILES | M1 ag | D1 mod | SF1 activator | RORa activator | M1 antag | mHtt clearance
Cc1nc(NC2=NCN(CCc3ccccc3)CN2)nc2ccccc12 | i | nt | i | i | -9 | nt
COc1ccc(Cn2c(C)nc3c(c2=O)c2nc4ccccc4nc2n3Cc2ccco2)cc1 | i | 7.6 | i | i | i | nt
CC(C)CNS(=O)(=O)c1ccc(CCC(=O)Nc2ccc3c(c2)OCCO3)cc1 | nt | nt | nt | nt | nt | i
Cc1cc(C(=O)CSc2nnc(-c3ccco3)o2)c(C)n1Cc1ccco1 | i | i | i | i | i | i
Cc1nc(NC2=NCN(Cc3ccccc3)CN2)nc2ccccc12 | 4.5 | i | i | i | i | nt
O=C1c2ccccc2S(=O)(=O)N1CC1CC(c2ccccc2)=NO1 (centres undefined) | i | i | i | 49 | i | nt
COc1ccc(C)cc1-n1nnnc1SCc1nc2ccccc2s1 | i | i | 109.7 | 49.5 | i | nt
COc1cccc(CC(NC(C)=O)C(=O)NC2CCN(S(=O)(=O)c3ccc4ccccc4c3)CC2)c1 (centres undefined) | nt | nt | nt | nt | nt | i
O=C(NC12CC3CC(CC(C3)C1)C2)N1CCC(O)CC1 | i | i | i | i | i | i
CCOC(=O)CC(=O)CSc1nc(C)cc(-c2cccnc2)c1C#N | i | i | i | i | i | i
CCc1c(C)nc(N)n2c(SCC(=O)N3CCN(c4ccccc4OC)CC3)nnc12 | i | i | i | i | i | nt
Nc1ccc(C2CCCc3nonc32)c2nonc12 (centres undefined) | nt | -2.8 | i | i | nt | nt
CCOC(=O)c1c(C)[nH]c(C(=O)COC(=O)C2CC2C)c1C (centres undefined) | i | i | 53.5 | i | i | i
CCn1cc(C(=O)NCC2CCCO2)c(=O)c2cc(S(=O)(=O)N3CCC(C)CC3)ccc21 (centres undefined) | i | -4.8 | i | i | i | nt
O=C(CSc1nnc(-c2ccccc2)n1Cc1ccco1)NCc1ccc2c(c1)OCO2 | nt | nt | nt | nt | nt | i
O=C(CSc1nc(-c2ccccc2)cs1)NC(=O)NCc1ccco1 | i | i | i | i | i | i
O=c1sc(N2CCN(c3ccccc3F)CC2)nc2ccsc12 | i | i | 72 | 60 | i | nt
c1ccc2c(c1)CCN2CCN1CCc2ccccc21 | i | -3.2 | i | i | i | nt
Cc1ccc(-n2[nH]c(C)c(/C=C3/C=Nc4ccccc43)c2=O)cc1C | nt | nt | nt | nt | nt | i
O=C(Cn1cnc2ccccc2c1=O)NCCC(=O)N1CCN(c2ccccc2)CC1 | i | i | i | i | i | i
COc1ccccc1-c1nn2c(-c3ccco3)nnc2s1 | i | nt | 59 | i | i | i
CCc1nnc2c3cnn(-c4ccc(C)c(C)c4)c3ncn12 | i | nt | 58 | 57 | i | nt
CCn1c2ccccc2c2nnc(SCc3cc(=O)n4ccsc4n3)nc21 | i | 12 | i | i | i | nt
N#CCc1nnc2n1-c1ccccc1CCC2 | i | i | i | i | i | nt
COC(=O)Cc1cc(=O)[nH]c(/N=C(\N)Nc2ccc(C)cc2C)n1 | i | -5.2 | i | i | i | i
SMILES | M1 ag | D1 mod | SF1 activator | RORa activator | M1 antag | mHtt clearance
O=C(O)c1cccc(COc2ccccc2Cl)c1 | i | -5.3 | i | i | i | nt
O=C(COC(=O)c1cccs1)c1ccc2c(c1)OCCO2 | i | -2.97 | i | i | i | i
COc1ccc(C2=C(O)C(C)N(c3ccccc3)C2=N)cc1OC (centres undefined) | i | -3.5 | i | i | i | nt
Cc1cc(=O)n2nc(-c3ccc(C(F)(F)F)cc3)sc2n1 | nt | nt | nt | nt | nt | i
Cc1noc(C(=O)Nc2ccc3c(c2)OCO3)c1Cl | i | i | 60.6 | 65.0 | i | i
COc1ccc(CNc2ccc3c(c2)ncn3-c2ccccc2OC)cc1 | nt | nt | nt | nt | nt | i
CCn1cc([N+](=O)[O-])c(C(=O)N2N=C3/C(=C/c4cccs4)CCCC3C2c2cccs2)n1 (centres undefined) | nt | nt | nt | nt | nt | i
CCOC(=O)N1CCC(NC(=O)c2ccc3c(=O)n4c(nc3c2)CCCC4)CC1 | i | i | i | i | i | i
Cc1ccccc1-n1c(SCc2c(C)noc2C)nnc1-c1c[nH]c2ccccc12 | i | -6.25 | i | i | i | i
CCOc1ccc(OCc2ccc(C(=O)NCc3ccncc3)o2)cc1 | i | i | i | i | i | i

High-throughput results (PubChem)
